Screening results from PubChem BioAssay.
In the library only some 2.6% were active in any assay of this set; here they are far more common.
STEP inh – inhibitors of human striatal-enriched phosphatase STEP. P54829. recombinant STEP, OMFP fluorogenic substrate, fluorescence. inhibition, % at 20 µM. 360,000 tested, 0.25% active. AID 588621;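 active = inhibition at 20 µM, scaled per plate between control wells, above about 37%, limit read from the data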;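 note: 0% = DMSO with enzyme and substrate and 100% = substrate only without enzyme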
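Material: STEP (striatal-enriched tyrosine phosphatase) enzyme, cell-free; Compound dosing: 20 µM single dose in 1% DMSO; Technique: fluorescence read at 480 nm ex / 540 nm em; Times: reaction 20 min, ambient temperature; Medium: 50 mM Bis-Tris pH 6.0 with 2.5 mM DTT and 0.005% Tween 20; Also added: OMFP at 25 µM.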
Scp-1 inhibitor – Scp-1 (human) phosphatase inhibition. AID 493091. inhibition, % at 20 µM. Q9GZU7. 340,000 tested, 0.88% active. Recombinant Scp1, phosphopeptide, malachite green phosphate absorbance;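 active = inhibition above about 50% at 20 µM, limit read from the data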;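 note: plate controls were DMSO wells with enzyme for no effect and wells lacking enzyme for full effect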
Target sequence (Q9GZU7 76-261 limits assumed): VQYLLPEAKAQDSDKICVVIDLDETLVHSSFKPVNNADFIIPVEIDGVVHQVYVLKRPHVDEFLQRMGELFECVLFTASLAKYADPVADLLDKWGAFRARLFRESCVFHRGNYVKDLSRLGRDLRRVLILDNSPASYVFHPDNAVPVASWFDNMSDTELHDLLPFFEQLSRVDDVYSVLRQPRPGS
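Test system: SCP-1 phosphatase catalytic domain, residues 76-261 | Compound dosing: One concentration, 20 µM, with 1.0% DMSO | Schedule: 45 min room-temperature reaction, 5 min colour, 30 min stabiliser | Detection: Absorbance at 630 nm | Read-out basis: % inhibition of SCP-1 phosphate liberation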
rCAG binder – binds r(CAG) RNA repeats; inhibition, % at 3 µM; r(CAG) RNA repeat, TO-PRO-1 dye displacement fluorescence; 370,000 tested, 1.3% active; AID 651821;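 active = inhibition above the plate cutoff, the mean of all test compounds on that plate plus 3 SD, cut at about 35% in these data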;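 note: 0% = DMSO alone and 100% = 100 µM mitoxantrone as full dye displacement; higher means more dye released from RNA so lower well fluorescence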
NadD block – NadD (S. aureus) enzyme inhibition | AID 602399 | purified NadD enzyme, colorimetric absorbance read-out | 360,000 tested, 0.78% active | inhibition, % at 20 µM; in the data active = inhibition above about 26%
LMPTP inh – blocks human LMPTP phosphatase | P24666 | recombinant LMPTP-A, OMFP fluorogenic substrate, fluorescence intensity | inhibition, % at 20 µM | 360,000 tested, 0.22% active | AID 651560;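 active = compounds that cut the enzyme signal by at least half of the control window in the single-dose screen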;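 note: plate controls were DMSO wells with enzyme plus substrate for no effect and substrate without enzyme for full effect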
Target sequence (P24666 whole entry, looked up): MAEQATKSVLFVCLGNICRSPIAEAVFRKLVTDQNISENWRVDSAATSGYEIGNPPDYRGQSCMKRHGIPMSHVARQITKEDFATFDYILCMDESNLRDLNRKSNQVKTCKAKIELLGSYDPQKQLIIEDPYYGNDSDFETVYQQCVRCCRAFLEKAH
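Test system: LMPTP-A phosphatase enzyme. Amount: LMPTP-A at 0.625 nM final in the reaction. Reagent: OMFP substrate, 400 µM final. Times: 50 min at room temperature. Signal: endpoint fluorescence intensity from OMFP dephosphorylation. Read-out basis: % inhibition. Benchmarks: no-enzyme and uninhibited controls.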
rCAG binder conf – r(CAG) RNA repeat binding, confirmation; shares compounds with rCAG binder; TO-PRO-1 dye displacement fluorescence; inhibition, % at 3 µM; 4,300 tested, 70% active;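 active = inhibition above a per-plate cutoff, the mean inhibition of sample wells plus 3 SD, cut at about 35% in these data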;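 note: loss of TO-PRO-1 fluorescence as compound displaces dye from 1x1 AA loop RNA; 0% = DMSO only wells and 100% = 100 µM mitoxantrone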
DNA CAG counter – disrupts DNA CAG TO-PRO-1 complex, flagging rCAG hits; inhibition, % at 3 µM; 4,300 tested, 94% active; AID 652068; shares compounds with rCAG binder; d(CAG) DNA oligo TO-PRO-1 dye displacement, fluorescence;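 active = inhibition above its plate's cutoff, the mean test-well inhibition plus 3 SD, cut at about 4.8% in these data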;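 note: 0% = DNA dye mix with DMSO and 100% = 100 µM mitoxantrone; hits displace the dye from DNA and so lower well fluorescence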
DNA CAG DR – disrupts DNA CAG TO-PRO-1 complex in dose response; 250 tested, 20% active; shares compounds with rCAG binder; DNA CAG/GTC duplex TO-PRO-1 dye displacement fluorescence; AID 686960; IC50, µM; in the data active = IC50 below about 10 µM
Active calls of the source: *; i = inactive; x = no result shown.

SMILES	STEP inh	Scp-1 inhibitor	rCAG binder	NadD block	LMPTP inh	rCAG binder conf	DNA CAG counter	others
Cc1ccnc(OC(C(=O)O)C(OCc2ccccc2)(c2ccccc2)c2ccc(C(F)(F)F)cc2)n1 (centres undefined)	0	-6	50*	11	-1	49*	14*	DNA CAG DR=>30
Cc1ccc(Cc2c(-c3ccc(Br)cc3)nc3ccc(Cl)cn23)cc1	-1	x	41*	17	5	12	10*
CCOc1cc(Br)cc(/C=C2\SC(=Nc3ccccc3)NC2=O)c1O	1	-9	67*	36*	0	83*	47*
O=C(Nc1ccc(F)cc1)OC1CC2CC1[C@H]1CCCCN1C2 (some centres undefined)	x	x	8	x	x	x	x
O=C(O)c1c2c(nc3ccc(S(=O)(=O)N4CCC(C(=O)NCc5ccccc5)CC4)cc13)CCCC2	-4	x	16	2	-1	x	x
OC(c1ccccc1)(c1ccccc1)C1CCN(CCCNc2ccc(C(F)(F)F)cc2)CC1	x	x	-1	x	x	x	x
O=C(O)CN1C(=O)/C(=C\c2cccc(OCc3ccc(Cl)cc3Cl)c2)SC1=S	30	13	79*	30*	10	85*	58*
O=C(CCN1C(=O)/C(=C/c2cccs2)SC1=S)Nc1ccc(C(=O)O)cc1	5	-15	48*	-3	4	35*	8.1*
O=C(O)c1cccc(NC(=S)NC(=O)C(c2ccccc2)c2ccccc2)c1	2	-5	45*	3	1	34	9.3*
CC(=O)N1CCCN(C(=O)C2CCN(c3ncnc4c3sc3cccc(F)c34)CC2)CC1	x	x	4	x	x	x	x
Cc1cccc(NC2=Nc3ccccc3N3C2=Nc2c(c(C)nn2-c2ccccc2)C3c2ccc(O)c(O)c2)c1 (centres undefined)	-1	1	57*	62*	5	48*	34*
FC(F)(F)c1cccc(NC(=S)NNC(=S)NCc2ccccc2)c1	2	2	78*	13	8	63*	33*
COc1cc(/C=C2/C(=O)N(c3ccc(C)c(C)c3)N=C2C)cc([N+](=O)[O-])c1O	3	1	37*	-4	0	46*	12*
COc1ccccc1CCC(=O)Nc1ccc(S(=O)(=O)Nc2nccs2)cc1	0	-6	37*	-8	0	28	9.2*
CCCCNC(=O)c1onc(CSc2ccc(C(C)C)cc2)c1C(=O)O	7	-3	51*	-1	-1	48*	11*
CC(=O)c1ccc(Sc2ccccc2)c([N+](=O)[O-])c1	1	-10	1	-2	2	x	x
O=C(O)c1cc(-c2ccc(Cl)c(Cl)c2)n(-c2ccccc2)n1	2	-7	41*	1	-1	12	0
O=c1oc2ccccc2c(Nc2cccc3ccccc23)c1[N+](=O)[O-]	-9	5	42*	1	-1	45*	12*
Cc1ccc2c(c1)N(CCCC(=O)NCc1ccc(F)cc1)C(=O)CO2	x	x	1	x	x	x	x
Cc1cc(NS(=O)(=O)c2ccc(NC(=O)/C=C/c3ccccc3Cl)cc2)no1	-4	-16	71*	0	1	56*	23*
COCCN1C(=O)/C(=C2/C(=O)N(CC(=O)Nc3ccccc3Cl)c3ccccc32)SC1=S	8	-5	0	22	5	x	x
COc1ccc(N2CCN(Cc3nc4scc(-c5cccs5)c4c(=O)[nH]3)CC2)cc1	1	-4	3	3	0	x	x
N#Cc1c(SCC(=O)Nc2nc3ccccc3s2)sc2c(O)cc(=O)[nH]c12	12	61*	63*	18	64*	60*	26*	DNA CAG DR=9.3*
COC(=O)[C@]12C[C@H](CC(=O)NCC34CC5CC(CC(C5)C3)C4)C(=O)N(CCc3ccc(OC)c(OC)c3)C1=C[C@H](C1CCCC1)O[C@@H]2C	x	x	5	x	x	x	x
